Measurements: PMC6982540 (Nature chemical biology, 2019)

What was measured:
[1] = test system: reduced PTP1B (PTP1B-R); test: SPR; format: binding; settings: 14-3-3ζ 5000 nM (Fig. 2c), HBS-N pH 7.4, 25 °C
Summary of the method: (§1)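 His-PTP1B (1–321) kept in TCEP. For oxidized, phosphorylated form: H2O2 oxidation (250 μM, 10 min, RT), desalting into reductant-free kinase buffer, AKT phosphorylation 16 h at 30°C. Captured on Ni2+-activated NTA chip (2.7 μM injected); reference cell had no NiCl2. 14-3-3ζ in HBS-N pH 7.4 injected at 30 μl/min, 3 min dissociation, 2 M NaCl regeneration, 25 °C.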

[2] = test system: PTP1B-OX(P); test: SPR; format: binding; settings: 14-3-3ζ 5000 nM (Fig. 2c), HBS-N pH 7.4, 25 °C
Summary of the method: as §1

[3] = test system: reduced PTP1B; test: in vitro pull-down of reduced PTP1B with 14-3-3ζ; format: binding; settings: 50 nM PTP1B-R, 5 μM 14-3-3ζ, pH 7.4, 2 hours at 4°C, immunoblot
Summary of the method: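 Bacterial His-PTP1B (1–321) kept in 1 mM TCEP; GST-14-3-3ζ purified on glutathione agarose. Reduced PTP1B 50 nM with 14-3-3ζ 5 μM in HEPES binding buffer (BSA, Tween, pH 7.4), 2 h at 4°C. Glutathione agarose capture 1 h at 4°C, three washes, SDS-PAGE; immunoblot with anti-PTP1B and anti-GST.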

[4] = test system: PTP1B–14-3-3ζ association; format: cell-based
[5] = test system: 14-3-3ζ; test: pTyr loop derived-peptide pulldown from HEK293T lysates, iTRAQ LC-MS/MS; format: binding, human
[6] = test system: PTP1B; test: cysteinyl-labeling assay; format: cell-based; settings: EGF 100 ng/ml, indicated times; three independent experiments
[7] = test system: PTP1B; test: PTP1B catalytic activity; format: cell-based; settings: EGF 100 ng/ml, pNPP, N=3 independent experiments

Compound: 14-3-3ζ: bacterially expressed, purified GST-14-3-3-ζ protein
- SPR binding of 14-3-3ζ to active reduced PTP1B [1]: not to the active reduced form of the enzyme
- SPR binding of 14-3-3ζ to oxidized, phosphorylated PTP1B [2]: specifically binds to PTP1B in its oxidized and phosphorylated inactive state
- interaction of 14-3-3ζ with reduced PTP1B, in vitro pull-down [3]: no interaction occurred with reduced PTP1B

Compound: CC(=O)N[C@@H](CS)C(=O)O [NAC, N-acetylcysteine, reference compound]
- PTP1B–14-3-3ζ association in cells, NAC ([4]; NAC 1 mM, 1 h, EGF stimulation, two independent experiments (Fig. 1d)): Redox-dependent association between PTP1B and 14-3-3ζ was confirmed

Compound: CKNRNRYRDVS [pTyr loop-derived-peptide]
- enrichment of 14-3-3ζ by peptide bait (iTRAQ) ([5]; HEK293T lysate, 90 minutes at 4 °C, vs cysteine control beads): one of the most abundant proteins, and the most abundant 14-3-3 isoform
- nature of interaction of unphosphorylated loop peptide with 14-3-3ζ ([5]; concluded from SPR compared with MS analysis): occurs indirectly via a protein intermediate

Compound: EGF: epidermal growth factor, 100 ng/ml, used to activate EGFR
- PTP1B–14-3-3ζ association following EGF ([4]; EGF 100 ng/ml, 0-10 min, HEK293T, three independent experiments): transient association between PTP1B and 14-3-3ζ between 2 to 5 minutes
- reversible oxidation (biotinylation) of PTP1B, EGF [6]: PTP1B biotinylation was detected in a transient manner at 1 and 2 minutes
- PTP1B activity after EGF 10 min [7]: mostly recovered
